Here are results for twelve compounds from ChEMBL document CHEMBL3596168, “Novel inhibitors of RANKL-induced osteoclastogenesis: Design, synthesis, and biological evaluation of 6-(2,4-difluorophenyl)-3-phenyl-2H-benzo[e][1,3]oxazine-2,4(3H)-diones” (Bioorg Med Chem, 2015).

Series [1] has as its target T1, Tumor necrosis factor ligand superfamily member 11 (Mus musculus) (UniProt O35235).
T1 sequence (whole entry): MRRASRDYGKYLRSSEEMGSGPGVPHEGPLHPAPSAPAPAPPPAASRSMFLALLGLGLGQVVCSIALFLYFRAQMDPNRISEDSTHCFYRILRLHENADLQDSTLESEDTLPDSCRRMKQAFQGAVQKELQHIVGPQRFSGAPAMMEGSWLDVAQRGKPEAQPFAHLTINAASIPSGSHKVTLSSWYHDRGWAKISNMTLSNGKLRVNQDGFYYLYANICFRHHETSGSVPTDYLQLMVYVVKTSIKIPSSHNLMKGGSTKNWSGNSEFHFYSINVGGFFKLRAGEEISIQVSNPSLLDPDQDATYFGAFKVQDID
The series can be described thus: Inhibition of recombinant mouse RANKL-induced NF-kappaB expression in nuclear extracts of mouse RAW264.7 cells assessed as decrease in ratio of NFATc1 to TBP level at 5 uM preincubated for 1 hr followed by RANKL addition measured after 24 hrs by Western blot analysis relative to control. The procedure, abridged:
(§1)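 RAW264.7 cells (1 × 10⁵ per dish) grew in DMEM/10% FBS for 24 h. They were pretreated with compound in α-MEM/10% FBS for 1 h, then given RANKL (100 ng/mL) for 24 h. Nuclear extracts (18 µg protein) were run on 12% SDS–PAGE and immunoblotted for NF-κB p65, NFATc1 and TBP (loading reference) with ECL detection. More than two cultures.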
(In general: Immunoblotting shows a protein as a band on a membrane.)

A short description of series [2]: Cytotoxicity against mouse RAW264.7 cells assessed as cell viability at 5 uM after 24 hrs by MTT assay relative to control. It counts as cell-based. The settings on record: read-out: Activity. The procedure, abridged:
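RAW264.7 cells, 1 × 10⁴ per well in DMEM with 10% FBS, were exposed to compounds for 24 h. MTT (500 µg/mL) was then added for 1 h at 37 °C, formazan was dissolved in DMSO, and absorbance was read at 540 nm. Viability at 5 µM is relative to untreated control. At least three independent experiments, mean ± SD.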

For series [3], the target named is T1, Tumor necrosis factor ligand superfamily member 11 (Mus musculus). Nature of the series: Inhibition of recombinant mouse RANKL-induced osteoclastogenesis of mouse RAW264.7 cells assessed as suppression of c-fos mRNA expression at 2.5 to 5 uM preincubated for 1 hr followed by RANKL addition measured after 24 hrs by RT-PCR analysis. It counts as cell-based. In outline: (§2)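 RAW264.7 cells (1 × 10⁵ per dish) were serum-starved 24 h in α-MEM, pretreated with compound for 1 h, then given RANKL (100 ng/mL) for 24 h. Total RNA (2 µg) was reverse-transcribed with oligo(dT) and amplified with mouse-specific primers. Products were resolved on 1.5% agarose with EtBr and densities normalized to GAPDH, as % of control. At least two independent experiments.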

Series [4] shares this target. Nature of the series: Inhibition of recombinant mouse RANKL-induced TRAP activity in mouse RAW264.7 cells using 4-nitrophenyl phosphate as TRAP substrate preincubated for 4 days followed by substrate addition measured after 15 mins by ELISA reader analysis. The class given is cell-based. The procedure, abridged: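 RAW264.7 cells (2 × 10⁴ per well) were cultured 4 days in α-MEM with 10% FBS, 2 mM L-glutamine and murine RANKL 100 ng/mL, with or without compound. Cells were lysed in 0.1% Triton X-100/50 mM Tris-HCl pH 7.2 on ice. They were incubated with 2 mg/mL 4-nitrophenyl phosphate in 0.09 M citrate for 15 min at 37 °C, stopped with 0.1 N NaOH, and read at 405 nm. Protein was measured by BCA.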

Series [5] shares this target. The series can be described thus: Inhibition of recombinant mouse RANKL-induced bone resorptive activity of mature osteoclasts derived from mouse RAW264.7 cells assessed as attenuation of resorbing pit formation on dentine slices after 4 days by toluidine blue staining assay. It counts as tissue-based. The procedure, abridged:
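Cells (1 × 10⁴ per well) were seeded on dentine slices in α-MEM with 10% FBS, 2 mM L-glutamine and RANKL 100 ng/mL, plus compound at 7.5, 5 or 2.5 µM. Medium was refreshed every 2 days. On day 4 cells were removed with 1 M NH₄OH and slices stained with 0.1% toluidine blue. Resorbed/total area was expressed as % of control, from more than 6 slices.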

The target is the same in series [6]. The series can be described thus: Inhibition of recombinant mouse RANKL-induced osteoclastogenesis of mouse RAW264.7 cells assessed as suppression of cathepsin K mRNA expression at 2.5 to 5 uM preincubated for 1 hr followed by RANKL addition measured after 24 hrs by RT-PCR analysis. The class given is cell-based. In outline:
as §2

The target is the same in series [7]. The series can be described thus: Inhibition of recombinant mouse RANKL-induced NF-kappaB expression in nucleus of mouse RAW264.7 cells at 5 uM preincubated for 1 hr followed by RANKL addition measured after 24 hrs by ELISA plate analysis. The class given is cell-based. In outline:
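Cells were pretreated 1 h with compound in α-MEM/10% FBS, then stimulated with RANKL (100 ng/mL) for 24 h. NF-κB p65 DNA binding in nuclear extracts was measured on plates coated with the response element, using primary plus tagged secondary antibody. Absorbance was read at 450 nm.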

For series [8] the target is unchanged. The series can be described thus: Inhibition of recombinant mouse RANKL-induced osteoclastogenesis of mouse RAW264.7 cells assessed as reduction of TRAP-positive multinucleated cells at 5 uM after 4 days by light microscopic analysis relative to control. It counts as cell-based. In outline: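 RAW264.7 cells were cultured 4 days in α-MEM with 10% FBS, 2 mM L-glutamine and RANKL 100 ng/mL, with or without compound at 5 µM. Medium was changed on day 2. Cells were fixed in acetone/citrate/formaldehyde and stained for TRAP for 1 h at 37 °C. TRAP+ cells with three or more nuclei were counted by light microscopy. Inhibition = 100% − MNCs (%). At least three independent experiments.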

Series [9] has the same target. The series can be described thus: Inhibition of recombinant mouse RANKL-induced osteoclastogenesis of mouse RAW264.7 cells assessed as suppression of NFATc1 mRNA expression at 2.5 to 5 uM preincubated for 1 hr followed by RANKL addition measured after 24 hrs by RT-PCR analysis. The class given is cell-based. In outline: as §2
Series [10] has the same target. Nature of the series: Inhibition of recombinant mouse RANKL-induced NF-kappaB expression in nuclear extracts of mouse RAW264.7 cells assessed as decrease in ratio of NF-kappaB to TBP level at 5 uM preincubated for 1 hr followed by RANKL addition measured after 24 hrs by Western blot analysis relative to control. The procedure, abridged: as §1
The target is the same in series [11]. The series can be described thus: Inhibition of recombinant mouse RANKL-induced osteoclastogenesis of mouse RAW264.7 cells assessed as suppression of TRAP mRNA expression at 2.5 to 5 uM preincubated for 1 hr followed by RANKL addition measured after 24 hrs by RT-PCR analysis. It counts as cell-based. In outline:
as §2

Molecules are shown by their SMILES. Active and inactive are the calls of the source. No cut-off for these calls is given here.

As a reminder, the inhibition is how much of the control response was suppressed.

Consider `O=c1oc2ccc(-c3ccc(F)cc3F)cc2c(=O)n1-c1cc(F)ccc1F`, for which the fold change (FC) in [1] was 0.61; in series [10] it was 0.69. Moreover, the viability at 24 h, 5 µM in series [2] turned out to be 86.6%. The inhibition entry in series [3], in series [6], in series [7], in series [9] and in series [11] was “Active” each time. Also, the inhibition entry is “Dose-dependent effect” in series [4], “Dose-dependent effect” in series [5] and 86.8% in series [8].
For the compound `O=c1oc2ccc(-c3ccc(F)cc3F)cc2c(=O)n1-c1ccc(C(F)(F)F)cc1`, the viability at 24 h, 5 µM in [2] was found to be 103%. Besides, the inhibition in series [8] was found to be 16.9%.
`N#Cc1ccc(-n2c(=O)oc3ccc(-c4ccc(F)cc4F)cc3c2=O)cc1`: the viability at 24 h, 5 µM in [2] is 108%. In [8], the inhibition came to 29.4%.
The matching figures for `O=c1oc2ccc(-c3ccc(F)cc3F)cc2c(=O)n1-c1ccc(F)cc1F`: 96.5% and 42.3%.
Turning to `O=c1oc2ccc(-c3ccc(F)cc3F)cc2c(=O)n1-c1ccc(F)c(F)c1`, the viability at 24 h, 5 µM in series [2] is 72.2%. The inhibition in series [8] came to 17.4%.
Take `O=c1oc2ccc(-c3ccc(F)cc3F)cc2c(=O)n1-c1ccccc1C(F)(F)F`: the viability at 24 h, 5 µM in series [2] is 95.5%. Moreover, in [8], the inhibition amounted to 31.6%.
Take `COc1cccc(-n2c(=O)oc3ccc(-c4ccc(F)cc4F)cc3c2=O)c1`: the viability at 24 h, 5 µM in series [2] was determined as 106%. Moreover, the inhibition in series [8] worked out at 30.8%.
In the case of `N#Cc1cccc(-n2c(=O)oc3ccc(-c4ccc(F)cc4F)cc3c2=O)c1`, the viability at 24 h, 5 µM in series [2] was 103%. In addition, the inhibition in [8] is 34%.
Take `COc1ccc(-n2c(=O)oc3ccc(-c4ccc(F)cc4F)cc3c2=O)cc1OC`: in series [2], the viability at 24 h, 5 µM turned out to be 103%. For the same compound, in [8], the inhibition worked out at 21.2%.
Take `O=c1oc2ccc(-c3ccc(F)cc3F)cc2c(=O)n1-c1cccc(C(F)(F)F)c1`: the viability at 24 h, 5 µM in [2] stood at 100%. Further, the inhibition entry in series [4] was “Dose-dependent effect”; in series [8], 62.9%.
As to `C#Cc1cccc(-n2c(=O)oc3ccc(-c4ccc(F)cc4F)cc3c2=O)c1`, the viability at 24 h, 5 µM in [2] was 88.4%. The inhibition entry in series [3], in series [6], in [9] and in [11] was “Active” in each case. The inhibition entry in [4] is “Dose-dependent effect”; in series [8] it was 57.5%.
`O=c1oc2ccc(-c3ccc(F)cc3F)cc2c(=O)n1-c1ccc(Cl)cc1F`: the viability at 24 h, 5 µM in series [2] worked out at 96.2%. The inhibition in series [8] turned out to be 19.4%.
